Active and inactive are the calls of the source. The calls are words filed in the database; no cut-off is given here.
These compounds were tested against T1, Serine/threonine-protein kinase TAO2 (Homo sapiens) (UniProt Q9UL54) (assay: Inhibition of TAOK2 in human U2OS cells assessed as inhibition of cellular autophagy measured as GFP-LC3 accumulation at 50 uM after 24 hrs by flow cytometric analysis).
T1 sequence (whole entry): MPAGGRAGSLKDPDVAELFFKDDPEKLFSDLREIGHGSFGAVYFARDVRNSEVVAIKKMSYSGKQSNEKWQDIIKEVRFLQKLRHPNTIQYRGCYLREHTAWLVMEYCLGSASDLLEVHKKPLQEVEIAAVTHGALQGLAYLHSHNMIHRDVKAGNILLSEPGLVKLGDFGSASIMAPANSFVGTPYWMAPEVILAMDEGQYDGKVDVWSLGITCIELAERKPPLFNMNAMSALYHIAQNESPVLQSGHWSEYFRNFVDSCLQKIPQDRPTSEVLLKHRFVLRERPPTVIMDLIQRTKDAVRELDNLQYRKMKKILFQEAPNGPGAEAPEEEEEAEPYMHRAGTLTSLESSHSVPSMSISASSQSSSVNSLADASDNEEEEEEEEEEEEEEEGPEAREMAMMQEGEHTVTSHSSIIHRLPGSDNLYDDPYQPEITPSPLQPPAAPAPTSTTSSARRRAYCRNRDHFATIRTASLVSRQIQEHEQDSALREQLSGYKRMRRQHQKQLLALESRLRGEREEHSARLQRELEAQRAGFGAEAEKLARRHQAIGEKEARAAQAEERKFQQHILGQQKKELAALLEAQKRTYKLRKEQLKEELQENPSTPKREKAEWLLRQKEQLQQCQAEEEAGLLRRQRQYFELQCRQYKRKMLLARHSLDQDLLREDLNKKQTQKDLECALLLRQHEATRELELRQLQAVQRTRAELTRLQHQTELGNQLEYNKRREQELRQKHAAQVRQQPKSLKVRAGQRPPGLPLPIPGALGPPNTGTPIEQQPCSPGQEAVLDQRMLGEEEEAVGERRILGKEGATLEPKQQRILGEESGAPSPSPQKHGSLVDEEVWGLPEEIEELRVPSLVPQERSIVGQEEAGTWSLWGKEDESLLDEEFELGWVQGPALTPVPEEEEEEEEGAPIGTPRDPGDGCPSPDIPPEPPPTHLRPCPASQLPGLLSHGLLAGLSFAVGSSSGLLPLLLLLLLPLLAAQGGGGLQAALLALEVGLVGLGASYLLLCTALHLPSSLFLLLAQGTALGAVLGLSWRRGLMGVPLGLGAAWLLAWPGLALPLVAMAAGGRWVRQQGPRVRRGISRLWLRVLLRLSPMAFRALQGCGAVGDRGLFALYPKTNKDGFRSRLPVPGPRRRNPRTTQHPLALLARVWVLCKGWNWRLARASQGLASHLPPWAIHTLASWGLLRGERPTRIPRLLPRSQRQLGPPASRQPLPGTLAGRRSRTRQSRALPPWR
Assay type: cell-based
In short: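 U2OS cells stably expressing GFP–LC3 were exposed to compound at 50 µM in the medium for 24 h. GFP fluorescence was read by flow cytometry. The median value from 20,000 cells per condition was normalized to DMSO vehicle within each experiment. Data are mean + SD of >2 independent experiments, compared with vehicle by unpaired t test.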

SMILES	inhibition
COc1ccc(O)c(/C=C2/SC(=S)NC2=O)c1	Active
CO/C1=C\C(C)=C\[C@@H](C)[C@@H](O)[C@@H](C)C/C(C)=C/C=C/[C@H](OC)[C@@H]([C@@H](C)[C@@H](O)[C@H](C)[C@@]2(O)C[C@@H](O)[C@H](C)[C@@H](C(C)C)O2)OC1=O	Active
O=C(Nc1cccc(-c2nc3ccccc3c(=O)o2)c1)c1ccccc1Br	Active

What follows are compounds tested against T1, Serine/threonine-protein kinase TAO2 (Homo sapiens) (assay: Inhibition of TAOK2 in human U2OS cells assessed as inhibition of cellular autophagy measured as P62 accumulation at 50 uM after 24 hrs by western blot analysis).
Assay type: cell-based
In short: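 GFP–LC3-expressing U2OS cells were treated for 24 h with compound at 50 µM or with DMSO alone. p62 (SQSTM1) abundance was then assessed by Western blotting as a readout of autophagic degradation.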

SMILES	inhibition
O=C(Nc1cccc(-c2nc3ccccc3c(=O)o2)c1)c1ccccc1Br	Active

These compounds were tested against T2, Serine/threonine-protein kinase TAO2 (Rattus norvegicus) (UniProt Q9JLS3) (assay: Binding affinity to rat TAOK2 (1 to 320 residues) expressed in Baculovirus/insect cell expression system assessed as change in melting temperature at 1 uM by SYPRO orange dye-based DSF analysis).
T2 sequence (whole entry): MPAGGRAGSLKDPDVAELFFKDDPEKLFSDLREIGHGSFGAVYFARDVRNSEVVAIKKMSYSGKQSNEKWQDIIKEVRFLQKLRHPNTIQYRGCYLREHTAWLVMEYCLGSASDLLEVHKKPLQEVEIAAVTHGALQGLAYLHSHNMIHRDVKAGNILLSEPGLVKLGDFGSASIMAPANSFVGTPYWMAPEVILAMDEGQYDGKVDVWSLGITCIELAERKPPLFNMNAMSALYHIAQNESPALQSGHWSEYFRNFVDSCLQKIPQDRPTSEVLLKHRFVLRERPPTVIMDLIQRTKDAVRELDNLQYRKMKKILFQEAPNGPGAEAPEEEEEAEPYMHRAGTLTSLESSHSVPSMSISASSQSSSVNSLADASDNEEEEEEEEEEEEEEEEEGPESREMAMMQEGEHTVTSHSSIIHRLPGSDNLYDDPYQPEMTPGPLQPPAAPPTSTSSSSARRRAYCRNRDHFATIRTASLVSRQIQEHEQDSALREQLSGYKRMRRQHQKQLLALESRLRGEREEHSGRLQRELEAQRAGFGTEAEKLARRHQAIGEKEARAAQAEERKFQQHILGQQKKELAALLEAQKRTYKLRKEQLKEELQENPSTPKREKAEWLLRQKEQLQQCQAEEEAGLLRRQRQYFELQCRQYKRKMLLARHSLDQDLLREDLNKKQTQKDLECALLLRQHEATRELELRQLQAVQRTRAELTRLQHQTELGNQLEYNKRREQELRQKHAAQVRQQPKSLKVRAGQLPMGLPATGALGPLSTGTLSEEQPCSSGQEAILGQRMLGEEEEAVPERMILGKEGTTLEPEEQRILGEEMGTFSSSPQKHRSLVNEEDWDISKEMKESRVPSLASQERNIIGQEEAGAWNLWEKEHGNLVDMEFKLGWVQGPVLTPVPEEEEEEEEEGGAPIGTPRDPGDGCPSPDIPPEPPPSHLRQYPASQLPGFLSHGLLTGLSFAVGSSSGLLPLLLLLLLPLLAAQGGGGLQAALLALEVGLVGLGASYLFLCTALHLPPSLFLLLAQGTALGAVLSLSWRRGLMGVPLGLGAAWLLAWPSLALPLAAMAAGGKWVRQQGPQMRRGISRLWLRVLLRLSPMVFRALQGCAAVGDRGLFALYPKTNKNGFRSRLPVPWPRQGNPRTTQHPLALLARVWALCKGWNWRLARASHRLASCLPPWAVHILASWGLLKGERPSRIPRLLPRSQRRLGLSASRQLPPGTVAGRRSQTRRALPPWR
In short: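 Differential scanning fluorimetry: each compound's melting-temperature shift (ΔTm, °C) was measured on the kinase protein. Compounds giving a TAOK2 ΔTm above 0.5 °C were also run against p38 and ASK1. Selectivity (ΔΔTm) was taken as the TAOK2 ΔTm minus the p38 or ASK1 ΔTm.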

SMILES	ΔTm [°C]
Cc1cccc(NC(=S)N/N=C/c2c[nH]c3ccccc23)c1	0.5
COc1ccc(O)c(/C=C2/SC(=S)NC2=O)c1	-0.2
O=C(Nc1cccc(-c2nc3ccccc3c(=O)o2)c1)c1ccccc1Br	-0.6

Each compound was assayed against T3, Serine/threonine-protein kinase TAO2 (Rattus norvegicus, UniProt Q9JLS3) (assay: Inhibition of rat TAOK2 (1 to 320 residues) expressed in Baculovirus/insect cell expression system assessed as remaining activity using MBP as substrate and [32P]ATP measured after 10 mins by Kinase-Glo assay).
T3 sequence (Q9JLS3 whole entry): T2 sequence (whole entry)

SMILES	IC50 [nM]
CC(=O)Nc1nc(C)c(-c2csc(Nc3ccc([N+](=O)[O-])cc3)n2)s1	10000
CCC(=O)Nc1nc(C)c(-c2csc(Nc3ccc(S(N)(=O)=O)cc3)n2)s1	1000
CCC(=O)Nc1nc(C)c(-c2csc(Nc3cccc(C(=O)O)c3)n2)s1	1700
CN1c2ccc(S(C)(=O)=O)cc2SC1NC(=O)CCCOC1CCCCC1 (stereo not drawn)	1900
CCN(CC)c1ccc(Nc2nc(-c3sc(NC(C)=O)nc3C)cs2)cc1	1700
CC(=O)Nc1nc(C)c(-c2csc(Nc3ccccc3)n2)s1	1100
CC(=O)c1cccc(Nc2nc(-c3sc(N)nc3C)cs2)c1	1400
CN1c2ccc(S(C)(=O)=O)cc2SC1NC(=O)c1ccc(C(=O)c2ccccc2)cc1 (stereo not drawn)	1000
CCC(=O)Nc1nc(C)c(-c2csc(Nc3ccc([N+](=O)[O-])cc3)n2)s1	1000
CC(=O)Nc1nc(C)c(-c2csc(Nc3cccc(C)c3)n2)s1	900
Cc1cccc(NC(=S)N/N=C/c2c[nH]c3ccccc23)c1	1000
COc1ccccc1Nc1nc(-c2sc(NC(C)=O)nc2C)cs1	2100
Cc1cccc(Nc2nc(-c3sc(N)nc3C)cs2)c1	1700
COc1ccc(O)c(/C=C2/SC(=S)NC2=O)c1	3000
Cc1nc(NC(=O)c2ccccc2)sc1-c1csc(Nc2ccc(S(N)(=O)=O)cc2)n1	800
O=C(NCC1COc2ccccc2O1)c1ccc2c(=O)n(Cc3ccco3)c(=S)[nH]c2c1 (stereo not drawn)	600
CN1c2ccc(S(C)(=O)=O)cc2SC1NC(=O)CC1CCC(Br)CC1 (stereo not drawn)	1400
CC(=O)Nc1nc(C)c(-c2csc(Nc3ccc(O)cc3)n2)s1	3800
CC(=O)Nc1nc(C)c(-c2csc(Nc3cccc(C(=O)O)c3)n2)s1	1300
Cc1nc(N)sc1-c1csc(Nc2cccc(O)c2)n1	1400
CCC(=O)Nc1nc(C)c(-c2csc(Nc3ccc(N(C)C)cc3)n2)s1	1200
CCC(=O)Nc1nc(C)c(-c2csc(Nc3cc(Cl)ccc3C)n2)s1	1600
CC(=O)Nc1nc(C)c(-c2csc(Nc3cccc([N+](=O)[O-])c3)n2)s1	10100

SMILES	IC50 [nM]
O=C(NCCSCc1ccccc1)c1ccc2c(=O)n(C3CCCCC3)c(=S)[nH]c2c1	1900
COc1ccc(OC)c(Nc2nc(-c3sc(N)nc3C)cs2)c1	1000
CCC(=O)Nc1nc(C)c(-c2csc(Nc3cccc(O)c3)n2)s1	1000
CC(=O)Nc1nc(C)c(-c2csc(Nc3ccc(Br)cc3)n2)s1	1000
Cc1nc(N)sc1-c1csc(Nc2cccc([N+](=O)[O-])c2)n1	1700
CCC(=O)Nc1nc(C)c(-c2csc(Nc3ccc(O)cc3)n2)s1	1600
Cc1nc(N)sc1-c1csc(Nc2cccc(Cl)c2)n1	3100
CC(=O)Nc1nc(C)c(-c2csc(Nc3ccc(C)cc3)n2)s1	1100
CCOc1ccccc1Nc1nc(-c2sc(NC(C)=O)nc2C)cs1	1600
CC(=O)Nc1nc(C)c(-c2csc(Nc3ccccc3C)n2)s1	1800
Cc1nc(N)sc1-c1csc(Nc2ccc([N+](=O)[O-])cc2)n1	1000
COc1ccc(Cl)cc1Nc1nc(-c2sc(NC(C)=O)nc2C)cs1	1100
CN1c2ccc(S(C)(=O)=O)cc2SC1NC(=O)/C=C/c1ccc(F)cc1 (stereo not drawn)	800
CCC(=O)Nc1nc(C)c(-c2csc(Nc3ccc(N(CC)CC)cc3)n2)s1	2700
CC(=O)Nc1nc(C)c(-c2csc(Nc3cccc(C(C)=O)c3)n2)s1	12000
CN1c2ccc(S(C)(=O)=O)cc2SC1NC(=O)CCCc1ccccc1 (stereo not drawn)	1700
CCC(=O)Nc1nc(C)c(-c2csc(Nc3ccccc3OC)n2)s1	1400
CCOc1ccccc1Nc1nc(-c2sc(NC(=O)CC)nc2C)cs1	600
CCC(=O)Nc1nc(C)c(-c2csc(Nc3ccc(NC(C)=O)cc3)n2)s1	1900
CCC(=O)Nc1nc(C)c(-c2csc(Nc3cccc([N+](=O)[O-])c3)n2)s1	1000
Cc1nc(N)sc1-c1csc(Nc2ccc(S(N)(=O)=O)cc2)n1	1400
O=C(Nc1cccc(-c2nc3ccccc3c(=O)o2)c1)c1ccccc1Br	4000
COc1ccc(Cl)cc1Nc1nc(-c2sc(N)nc2C)cs1	1000 to 1500

Reference: ChEMBL document CHEMBL4477233, “Discovery of novel TAOK2 inhibitor scaffolds from high-throughput screening” (Bioorg Med Chem Lett, 2016)
